The nature of data set [1]: AUC(infinity) in neutropenic mouse at 150 mg/kg/day, ip bid of total 12 doses. On the set-up: dose 150 mg/kg/day, time infinity, route intraperitoneal. To be noted: plasma. It is filed as ADME, organism-based. In a few lines: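 CD-1 mice were made neutropenic with ip cyclophosphamide, 150 mg/kg at day −4 and 100 mg/kg at day −1, then infected in the thigh with P. aeruginosa PAO1. Dosing was ip, bid q12 from 2 h post-infection, in 5% dextrose with lactic acid pH 5.0. Groups of three mice were killed at timed intervals and cardiac-puncture plasma was analysed by LC–MS/MS.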

A short description of data set [2]: Ratio of fAUC to MIC in Pseudomonas aeruginosa PAO1 in neutropenic mouse thigh infection model at 100 mg/kg/day, ip bid of total 12 doses starting 2 h post infection. Particulars: route intraperitoneal.
The nature of data set [3]: Ratio of fAUC to MIC in Pseudomonas aeruginosa PAO1 in neutropenic mouse thigh infection model at 200 mg/kg/day, ip bid q12h starting 2 h post infection. Particulars: route intraperitoneal.

Consider one compound from ChEMBL document CHEMBL3352316, “Optimization of physicochemical properties and safety profile of novel bacterial topoisomerase type II inhibitors (NBTIs) with activity against Pseudomonas aeruginosa” (Bioorg Med Chem, 2014).

Structures are written as SMILES.

By AUC(0-inf) is commonly meant total exposure, with the tail of the curve extrapolated. Low readings indicate less exposure, high ones more exposure. Turning to `N[C@@H](Cn1c(=O)cnc2ccc(F)cc21)[C@H]1CC[C@H](NCc2ncc3c(n2)NC(=O)CO3)CC1`, the AUC(0-inf) in data set [1] amounted to 20100 ng·h/mL. Moreover, the values for the fAUC/MIC in data set [2] and in data set [3] were 12 and 23, respectively.
